High-throughput results from PubChem.
procasp3 activ: activators of human procaspase-3 D3A mutant, primary screen, biochemical, absorbance, PC-3 D3A mutant, single concentration; Caspase-3 (Homo sapiens), P42574; recombinant procaspase-3 D3A, Ac-DEVD-pNA absorbance 405 nm; activation, % at 8.5 µM; hit rate 0.11% among 330,000; AID 463141, 2010;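 active = activation above the mean of all tested compounds plus 3 SD, cut at about 21% in these data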
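Assay system: Autoprocessing-dead procaspase-3 D3A mutant enzyme; also added: Ac-DEVD-pNA; doses: one concentration, 8.5 µM nominal, 0.8% DMSO; times: 1 h compound preincubation, 2 h substrate hydrolysis at 25 °C; technique: 405 nm absorbance of p-nitroaniline, reads at 0 and 120 min; measure: % activation between DMSO and enzyme-spiked controls; repeats: single replicate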
IDE inh: human IDE inhibitors in live cells, primary screen, fluorescence polarization, HEK cells, FAbetaB substrate; hit rate 0.41% among 320,000; FAbetaB cleavage; inhibition, % at 5.59 µM; AID 434962, 2010;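 active = percent inhibition above the average of all tested compounds plus 3 SD, set per screening campaign, cut at about 16% in these data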;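 also: IDE supplied by intact live HEK cells; FP after avidin binding of uncleaved biotin substrate so inhibition keeps polarization high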
procasp7 counter: procaspase-7 activators, primary screen, counter-screen for procaspase-3 activator project, biochemical, absorbance, HTS, human; recombinant procaspase-7, Ac-DEVD-pNA absorbance 405 nm; D23A/D198A/D206A triple mutant, cannot self-cleave; scale: DMSO 0, 5 µM enzyme 100; activation, % at 8.5 µM; hit rate 0.093% among 330,000; Caspase-7 (Homo sapiens), P55210;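 active = percent activation above the screen-wide mean plus 3 SD, cut at about 25% in these data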
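System: Uncleavable procaspase-7 mutant enzyme; Amount: 2 µM procaspase-7 mutant as dispensed; Schedule: 1 h compound preincubation, 2 h substrate cleavage, 25 °C; Measured by: 405 nm absorbance of p-nitroaniline; Evaluation: percent activation from buffer-corrected 0–120 min absorbance change; Control set: low DMSO alone, high DMSO plus 5 µM PC-7.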
UBC13 inh: UBC13 polyubiquitin chain formation inhibitors, primary screen, biochemical, TR-FRET, uHTS. Ubiquitin-conjugating enzyme E2 N (Homo sapiens), P61088. inhibition, % at 20 µM. hit rate 0.47% among 330,000; in the data active = inhibition above about 45%, passing the limit was not always enough
Target sequence (P61088 whole entry, looked up): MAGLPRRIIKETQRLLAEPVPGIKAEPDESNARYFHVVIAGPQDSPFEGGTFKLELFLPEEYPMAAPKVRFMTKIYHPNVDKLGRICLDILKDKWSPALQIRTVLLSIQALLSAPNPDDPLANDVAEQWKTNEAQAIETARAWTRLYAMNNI
IDE act: human IDE activators in live cells, primary screen, fluorescence polarization, HEK cells, FAbeta-B substrate | FAbeta-B cleavage; 0% vehicle, 100% cell-free pure enzyme wells | hit rate 0.073% among 340,000 | Insulin-degrading enzyme (Homo sapiens), P14735 | AID 493087, 2011 | activation, % at 5.96 µM;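 active = activation above the mean of all tested compounds plus 3 SD, set per screening campaign, cut at about 17% in these data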
PHOSPHO1 inh: PubChem AID 1565; inhibition, % at 13.3 µM; recombinant PHOSPHO1, absorbance phosphatase assay; Phosphoethanolamine/phosphocholine phosphatase (Homo sapiens), Q8TCT1; hit rate 1.1% among 290,000; in the data active = inhibition above about 60%
Target sequence (Q8TCT1 whole entry, looked up): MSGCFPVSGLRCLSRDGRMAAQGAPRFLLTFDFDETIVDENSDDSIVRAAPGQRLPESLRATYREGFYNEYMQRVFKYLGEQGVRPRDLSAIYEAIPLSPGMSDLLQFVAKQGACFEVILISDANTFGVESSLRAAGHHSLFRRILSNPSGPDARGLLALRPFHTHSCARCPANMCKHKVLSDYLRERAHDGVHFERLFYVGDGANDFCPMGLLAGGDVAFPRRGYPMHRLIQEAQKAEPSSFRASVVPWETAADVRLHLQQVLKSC
IDE cell inh cf: human IDE inhibitors in live cells, confirmation, fluorescence polarization, HEK cells, FAbetaB substrate; shares compounds with IDE inh; FAbetaB cleavage; inhibition, % at 5.59 µM; hit rate 51% among 1,200;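 active = mean inhibition across triplicate wells above the cutoff set by the earlier primary insulin-degrading enzyme screen, cut at about 16% in these data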
HEK293 tox: cytotoxicity in HEK cells, cytotoxicity control for IDE inhibitor project, cell-based, luminescence; AID 449730, 2010; inhibition, % at 5.59 µM; HEK293 cytotoxicity, ATP luminescence; shares compounds with IDE inh; hit rate 28% among 1,200; in the data active = inhibition above about 22%
Hits are given with their value. A selection: hits, their analogues and other compounds. The true share with any hit is near 1.9%.

For Cc1c(OC(C)C(=O)NCc2ccncc2)ccc2c3c(c(=O)oc12)CCCC3 (stereo unspecified) the results were procasp3 activ inactive, IDE inh 19.2, procasp7 counter inactive, UBC13 inh inactive, IDE act inactive, PHOSPHO1 inh inactive, IDE cell inh cf 17.0 and HEK293 tox inactive.
COc1ccc(C(=O)NC(=S)NNC(=O)c2ccco2)cc1 was read as procasp3 activ inactive, IDE inh inactive, procasp7 counter inactive, UBC13 inh inactive, IDE act inactive and PHOSPHO1 inh inactive.
For Cc1cccc2nc(CNC(=O)C3CCC(=O)N(Cc4ccccc4F)C3)cn12 (stereo unspecified) the results were procasp3 activ inactive, IDE inh inactive, procasp7 counter inactive, UBC13 inh inactive, IDE act inactive and PHOSPHO1 inh inactive.
Screening Cc1ccccc1S(=O)(=O)Cc1ccc(C(=O)N2CCN(c3cccc(C)c3C)CC2)o1 returned procasp3 activ inactive, IDE inh 17, procasp7 counter inactive, UBC13 inh inactive, IDE act inactive, PHOSPHO1 inh inactive, IDE cell inh cf inactive and HEK293 tox 69.
For CC(=O)N/N=C/c1cc(C(C)C)cc(/C=N/NC(C)=O)c1O the results were procasp3 activ inactive, IDE inh 23, procasp7 counter inactive, UBC13 inh inactive, IDE act inactive, PHOSPHO1 inh inactive, IDE cell inh cf 35 and HEK293 tox inactive.
Cc1ccc2nc(NC(=O)CSc3nc4c(c(=O)n3C)SC(C)C4)sc2c1 (stereo unspecified) was read as procasp3 activ inactive, IDE inh 25, procasp7 counter inactive, UBC13 inh inactive, IDE act inactive, PHOSPHO1 inh inactive, IDE cell inh cf inactive and HEK293 tox inactive.
COc1ccc(N2CCN(S(=O)(=O)CCNC(=O)C3CC3)CC2)cc1 was read as procasp3 activ inactive, IDE inh inactive, procasp7 counter inactive, UBC13 inh inactive and IDE act inactive.
Cc1cc(C(F)(F)F)c(C#N)c(SCC(=O)Nc2nc3ccccc3s2)n1 was read as procasp3 activ inactive, IDE inh inactive, procasp7 counter inactive, UBC13 inh inactive, IDE act inactive and PHOSPHO1 inh inactive.
For CN1/C(=C\C=C2/SC(=S)N(CC(=O)O)C2=O)C(C)(C)c2ccccc21 the results were procasp3 activ inactive, IDE inh 133, procasp7 counter inactive, UBC13 inh inactive, IDE act inactive, PHOSPHO1 inh inactive, IDE cell inh cf 26 and HEK293 tox inactive.
`O=c1cc(COc2ccc(Cl)c(Cl)c2)nc2sccn12` gave procasp3 activ inactive, IDE inh inactive, procasp7 counter inactive, UBC13 inh inactive, IDE act inactive and PHOSPHO1 inh inactive.
Screening O=C(CCC1CCCN(C(=O)CCCc2ccccc2)C1)N1CCN(c2ccccn2)CC1 (stereo unspecified) returned procasp3 activ inactive, IDE inh inactive, procasp7 counter inactive, UBC13 inh inactive, IDE act inactive and PHOSPHO1 inh inactive.
For COc1ccc(Cl)cc1C(=O)NCC(=O)OCc1ccccc1 the results were procasp3 activ inactive, IDE inh 20, procasp7 counter inactive, UBC13 inh inactive, IDE act inactive, IDE cell inh cf inactive and HEK293 tox inactive.
O=C(Nc1cccc(C(=O)N2CCOCC2)c1)C1CCCC1 was read as IDE act inactive.
